Data from ChEMBL document CHEMBL3853298, “Total synthesis and in vitro bioevaluation of clavaminols A, C, H & deacetyl clavaminol H as potential chemotherapeutic and antibiofilm agents” (Eur J Med Chem, 2016).
Converted amounts (≈) assume the structure as drawn.

Tests used:
[1] = Cytotoxicity against human SKOV3 cells assessed as cell growth inhibition by MTT assay; type: functional, cell-based; details: SK-OV-3
[2] = Cytotoxicity against human DU145 cells assessed as cell growth inhibition by MTT assay; type: functional, cell-based; details: DU-145
[3] = Cytotoxicity against human HeLa cells assessed as cell growth inhibition by MTT assay; type: functional, cell-based
[4] = Cytotoxicity against human MCF7 cells assessed as cell growth inhibition by MTT assay; type: functional, cell-based
Staphylococcus aureus [5] = experiment: Antibacterial activity against Staphylococcus aureus MTCC 96 after 24 hrs by well diffusion method; type: functional; details: MTCC 96, 24 h
How it was run: (§1)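 Bacteria spread (0.1 mL suspension) on Mueller-Hinton agar; 6.0 mm wells loaded with compound over a 250 to 0.48 per-well dose range, methanol as negative control. Incubated 24 h at 37 °C. MIC taken as the lowest concentration still giving an inhibition zone. Duplicates, mean reported.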

Bacillus subtilis [6] = experiment: Antibacterial activity against Bacillus subtilis MTCC 121 after 24 hrs by well diffusion method; type: functional; details: MTCC 121, 24 h; how it was run: as §1
Micrococcus luteus = experiment: Antibacterial activity against Micrococcus luteus MTCC 2470 after 24 hrs by well diffusion method; type: functional; details: MTCC 2470, 24 h; how it was run: as §1
Staphylococcus aureus [7] = experiment: Antibacterial activity against Staphylococcus aureus MLS16 MTCC 2940 after 24 hrs by well diffusion method; type: functional; details: MLS16 MTCC 2940, 24 h; how it was run: as §1
Raoultella planticola = experiment: Antibacterial activity against Klebsiella planticola MTCC 530 after 24 hrs by well diffusion method; type: functional; details: MTCC 530, 24 h; how it was run: as §1
Escherichia coli = experiment: Antibacterial activity against Escherichia coli MTCC 739 after 24 hrs by well diffusion method; type: functional; details: MTCC 739, 24 h; how it was run: as §1
Pseudomonas aeruginosa = experiment: Antibacterial activity against Pseudomonas aeruginosa MTCC 2453 after 24 hrs by well diffusion method; type: functional; details: MTCC 2453, 24 h; how it was run: as §1
Candida albicans [8] = experiment: Antifungal activity against Candida albicans MTCC 227 after 24 hrs by well diffusion method; type: functional; details: MTCC 227, 24 h
How it was run: (§2)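 Candida/Issatchenkia lawns (0.1 mL suspension) on Mueller-Hinton agar; 6.0 mm bored wells receive compound across a 250 to 0.48 per-well dose range, methanol as negative control. Plates kept 24 h at 30 °C. MIC is the lowest concentration producing a visible inhibition zone. Duplicate runs, mean values.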

Candida albicans [9] = experiment: Antifungal activity against Candida albicans MTCC 183 after 24 hrs by well diffusion method; type: functional; details: MTCC 183, 24 h; how it was run: as §2
Candida albicans [10] = experiment: Antifungal activity against Candida albicans MTCC 854 after 24 hrs by well diffusion method; type: functional; details: MTCC 854, 24 h; how it was run: as §2
Candida albicans [11] = experiment: Antifungal activity against Candida albicans MTCC 1637 after 24 hrs by well diffusion method; type: functional; details: MTCC 1637, 24 h; how it was run: as §2
Candida albicans [12] = experiment: Antifungal activity against Candida albicans MTCC 3017 after 24 hrs by well diffusion method; type: functional; details: MTCC 3017, 24 h; how it was run: as §2
Candida albicans [13] = experiment: Antifungal activity against Candida albicans MTCC 3018 after 24 hrs by well diffusion method; type: functional; details: MTCC 3018, 24 h; how it was run: as §2
Candida albicans [14] = experiment: Antifungal activity against Candida albicans MTCC 3958 after 24 hrs by well diffusion method; type: functional; details: MTCC 3958, 24 h; how it was run: as §2
Candida albicans [15] = experiment: Antifungal activity against Candida albicans MTCC 4748 after 24 hrs by well diffusion method; type: functional; details: MTCC 4748, 24 h; how it was run: as §2
Candida albicans [16] = experiment: Antifungal activity against Candida albicans MTCC 7315 after 24 hrs by well diffusion method; type: functional; details: MTCC 7315, 24 h; how it was run: as §2
[17] = Antifungal activity against Candida parapsilosis MTCC 1744 after 24 hrs by well diffusion method; type: functional; how it was run: as §2
[Candida] aaseri = Antifungal activity against Candida aaseri MTCC 1962 after 24 hrs by well diffusion method; type: functional; details: Yamadazyma aaseri, MTCC 1962, 24 h; how it was run: as §2
[18] = Antifungal activity against Candida glabrata MTCC 3019 after 24 hrs by well diffusion method; type: functional; details: Nakaseomyces glabratus; how it was run: as §2
[19] = Antifungal activity against Candida krusei MTCC 3020 after 24 hrs by well diffusion method; type: functional; details: Pichia kudriavzevii; how it was run: as §2
Pichia sporocuriosa = experiment: Antifungal activity against Issatchenkia hanoiensis MTCC 4755 after 24 hrs by well diffusion method; type: functional; details: MTCC 4755, 24 h; how it was run: as §2
Staphylococcus aureus [20] = experiment: Bactericidal activity against Staphylococcus aureus MTCC 96 after 24 hrs; type: functional; details: MTCC 96, 24 h
How it was run: (§3)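 Broth macrodilution in Mueller Hinton broth, compound serially diluted from 150 down to 0. Overnight bacterial culture added to a final 1.5 × 10^8 CFU/mL (0.5 McFarland), 24 h at 37 °C. Suspension then subcultured onto Mueller Hinton agar for 24 h at 37 °C. MBC is the lowest concentration killing the strain. Duplicates.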

Bacillus subtilis [21] = experiment: Bactericidal activity against Bacillus subtilis MTCC 121 after 24 hrs; type: functional; details: MTCC 121, 24 h; how it was run: as §3

MIC (Staphylococcus aureus [5]): 7.8 µg/mL (≈ 38.7 µM)
MIC (Bacillus subtilis [6]): 7.8 µg/mL (≈ 38.7 µM)
MIC (Micrococcus luteus): 1.9 µg/mL (≈ 9.44 µM)
MIC (Staphylococcus aureus [7]): 3.9 µg/mL (≈ 19.4 µM)
MIC (Escherichia coli): 7.8 µg/mL (≈ 38.7 µM)
MIC (Pseudomonas aeruginosa): 7.8 µg/mL (≈ 38.7 µM)
MIC (Candida albicans [8]): 31.2 µg/mL (≈ 155 µM)
MIC (Candida albicans [9]): 31.2 µg/mL (≈ 155 µM)
MIC (Candida albicans [10]): 15.6 µg/mL (≈ 77.5 µM)
MIC (Candida albicans [11]): 31.2 µg/mL (≈ 155 µM)
MIC (Candida albicans [12]): 15.6 µg/mL (≈ 77.5 µM)
MIC (Candida albicans [13]): 15.6 µg/mL (≈ 77.5 µM)
MIC (Candida albicans [14]): 31.2 µg/mL (≈ 155 µM)
MIC (Candida albicans [15]): 31.2 µg/mL (≈ 155 µM)
MIC (Candida albicans [16]): 15.6 µg/mL (≈ 77.5 µM)
MIC [17]: 31.2 µg/mL (≈ 155 µM)
MIC ([Candida] aaseri): 62.5 µg/mL (≈ 310 µM)
MIC [18]: 15.6 µg/mL (≈ 77.5 µM)
MIC [19]: 7.8 µg/mL (≈ 38.7 µM)
MIC (Pichia sporocuriosa): 31.2 µg/mL (≈ 155 µM)
SMILES: CCCCCCCCC[C@H](O)[C@@H](C)N [CLAVAMINOL A]
IC50 [1]: 12.5 µM
IC50 [2]: 10.8 µM
IC50 [3]: 15.4 µM
IC50 [4]: 18.2 µM
MIC (Raoultella planticola): 15.6 µg/mL (≈ 77.5 µM)
MBC (Staphylococcus aureus [20]): 15.6 µg/mL (≈ 77.5 µM)
MBC (Bacillus subtilis [21]): 15.6 µg/mL (≈ 77.5 µM)
